Measurements taken from the RNAGym collection of RNA variant scans (doi:10.1126/science.aae0568).
Fewer inactive variants are shown than the library holds.

B1: tRNA (parent)
chain: GUUCCGUUGGCGUAAUGGUAACGCGUCUCCCUCCUAAGGAGAAGACUGCGGGUUCGAGUCCCGUACGGAACG

Variants of: B1
Test: yeast fitness relative to wild type (ratio to wild type); higher = fitter; tRNA-Arg(CCU), competitive growth, 37 C, YPD
Summary of the method: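 Start and end populations of a pooled competition were compared by 100-nucleotide paired-end sequencing of gene amplicons. The Saccharomyces cerevisiae strains carried tRNA-Arg(CCU) gene variants at the native genomic locus, synthesised with a 3% per-site mutation rate at 69 sites, and competed in YPD at 37°C for 24 hours in six parallel replicates. Darwinian fitness relative to wild type was based on the change in genotype frequencies. Genotypes required ≥ 100 starting reads, and estimates < 0.5 were set to 0.5.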

First: C22U G63C G68U
Second: G23A C33G C46G C66A
The yeast fitness of the first is lower: at most 0.5 for the first, 0.529 for the second.

First: C22U C34U C60G A69G
Second: C22U C31G C49U
The yeast fitness of the first is higher: 0.58 for the first, 0.552 for the second.

C22U G58C C62G G63C and C22U C31G A43U C49U C60A A70G cannot be ordered by yeast fitness: at most 0.5 for the first, at most 0.5 for the second.

Compared with C22U C49U G58A, C22U C31G G56U is lower in yeast fitness: 0.621 for the first, 0.528 for the second.

Compared with C22U C66A, C22U C66U is higher in yeast fitness: 0.716 for the first, 0.762 for the second.

Compared with G23A A43G, G23A A43U is higher in yeast fitness: 0.684 for the first, 0.699 for the second.

Going from G23A A43C to G23A C31A G50C C55G, the yeast fitness falls from 0.826 to 0.548.

C22U C31G G38A U47A C62U and G23A A40C C55G cannot be ordered by yeast fitness: at most 0.5 for the first, at most 0.5 for the second.

Going from G23A C30G A42G to G23A C24A C31A A36G G44A C60U C62A, the yeast fitness falls from 0.524 to at most 0.5.

C22U G44C G63A and C22U C30U U47A C62U cannot be ordered by yeast fitness: at most 0.5 for the first, at most 0.5 for the second.

Compared with G23A A36U G39C G50A, G23A A42G A45U G63C U64C is higher in yeast fitness: at most 0.5 for the first, 0.638 for the second.

C22U C49G U53A A65G and C22U C31G A36U cannot be ordered by yeast fitness: at most 0.5 for the first, at most 0.5 for the second.

Going from C22U G48C G67C to G23A A43G A70U, the yeast fitness rises from at most 0.5 to 0.648.

Compared with C22U C46G C49A U54C G56A C60A A70C, C22U C33G C60U C62G is higher in yeast fitness: at most 0.5 for the first, 0.594 for the second.

First: C22U U26A C49U A65U
Second: G23A C30U C55A
The yeast fitness of the first is lower: at most 0.5 for the first, 0.573 for the second.

Going from C22U U28A A37U C61U to C22U U32C A65C, the yeast fitness rises from 0.552 to 0.701.

Going from C22U C60U C61A G63C A65U to C22U G58C, the yeast fitness rises from at most 0.5 to 0.883.

First: C22U G58A
Second: C22U U26A A40G G67C
The yeast fitness of the first is higher: 0.926 for the first, at most 0.5 for the second.

Going from C22U C33U A69C to C22U U28C C29G C33A C60A A70C, the yeast fitness falls from 0.522 to at most 0.5.

Going from G23A G25A to C22U C61A, the yeast fitness falls from 0.958 to 0.612.

First: C22U C61G
Second: C22U U35C A69C
The yeast fitness of the first is higher: 0.586 for the first, 0.565 for the second.

C22U G25A A43G U54A C62U and C22U C34G A40C C46G cannot be ordered by yeast fitness: at most 0.5 for the first, at most 0.5 for the second.

Going from G23A C33G U35G to G23A C24U U35A C60A A69C, the yeast fitness rises from at most 0.5 to 0.607.

C22U C33U A43U G52A and G23A C30U C33A G41C A42U A43G cannot be ordered by yeast fitness: at most 0.5 for the first, at most 0.5 for the second.

First: C22U U35C
Second: C22U U47C G51C C66U
The yeast fitness of the first is higher: 0.731 for the first, at most 0.5 for the second.

First: C22U C33G G41C G56C G58A G63C A65U
Second: G23A C61G
The yeast fitness of the first is lower: at most 0.5 for the first, 0.714 for the second.

Going from G23A C61U to G23A C61A, the yeast fitness falls from 0.665 to 0.539.

Compared with C22U U35C A37U G50C C66U, C22U G52C C55U A65U is lower in yeast fitness: 0.569 for the first, at most 0.5 for the second.

C22U G48A C55A G58C and G23A G39C C49A cannot be ordered by yeast fitness: at most 0.5 for the first, at most 0.5 for the second.

Going from G23A C29U C31U A42G C61A to C22U U47C C62U, the yeast fitness rises from at most 0.5 to 0.667.

G23A C27U C34U A45C and C22U G25A A36G G51A C66U cannot be ordered by yeast fitness: at most 0.5 for the first, at most 0.5 for the second.

C22U U47A C60U G67C A69U and G23A A40C U53C cannot be ordered by yeast fitness: at most 0.5 for the first, at most 0.5 for the second.

Compared with C22U G52A, C22U U32C C55A is lower in yeast fitness: 0.675 for the first, at most 0.5 for the second.

Compared with C22U U32A, C22U U32C C33G C55G is lower in yeast fitness: 0.733 for the first, at most 0.5 for the second.

C22U G25A G48C A57G and G23A A43G U64C cannot be ordered by yeast fitness: at most 0.5 for the first, at most 0.5 for the second.

First: C22U G52A C60G
Second: C22U U28G A45G
The yeast fitness of the first is higher: 0.503 for the first, at most 0.5 for the second.

Going from C22U U32G C34U A40G C49U C66U to G23A C31U G48C C55G A69U, the yeast fitness falls from 0.552 to at most 0.5.

Compared with C22U U32G C34U A40G A42G C66U, G23A C33G C49A U54G A65G is higher in yeast fitness: 0.561 for the first, 0.617 for the second.

Compared with G23A C31U A69U, G23A C30A is higher in yeast fitness: 0.675 for the first, 0.792 for the second.

First: G23A C27U A65U
Second: C22U C31U C60G A70G
The yeast fitness of the first is higher: 0.658 for the first, at most 0.5 for the second.

First: G23A C49A
Second: G23A C49G
The yeast fitness of the first is lower: 0.526 for the first, 0.873 for the second.

Variant G23A A45G has a yeast fitness of 0.645.
